High-throughput results (PubChem BioAssay)
GRIN3A LBD mod – modulates the human NR3A ligand-binding domain; Tm shift relative to glycine control, % at 25 µM; NR3A LBD differential scanning fluorimetry, Tm shift; 0% = protein alone, 100% = glycine-bound protein; 340,000 compounds, 2.5% hits;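 active = melting temperature shift of at least 10% of the positive control shift, at one fixed dose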
proCasp7 act – activates human procaspase-7, counter-screen for procaspase-3 activators. P55210. 330,000 compounds, 0.093% hits. activation, % at 8.5 µM. recombinant procaspase-7, Ac-DEVD-pNA absorbance 405 nm; D23A/D198A/D206A triple mutant, cannot self-cleave; scale: DMSO 0, 5 µM enzyme 100;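 active = percent activation above the screen-wide mean plus 3 SD, cut at about 25% in these data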
Target sequence (P55210 whole entry D23A/D198A/D206A): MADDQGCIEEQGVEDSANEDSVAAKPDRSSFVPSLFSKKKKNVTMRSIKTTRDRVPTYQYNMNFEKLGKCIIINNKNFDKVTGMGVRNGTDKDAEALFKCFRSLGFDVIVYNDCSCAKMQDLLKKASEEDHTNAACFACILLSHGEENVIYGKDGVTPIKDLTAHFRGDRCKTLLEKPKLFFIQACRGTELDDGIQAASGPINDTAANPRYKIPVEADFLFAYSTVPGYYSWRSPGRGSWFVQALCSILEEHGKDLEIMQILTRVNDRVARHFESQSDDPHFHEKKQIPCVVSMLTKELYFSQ
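Test system: Procaspase-7 triple mutant (PC-7 D3A). Also added: Ac-DEVD-pNA substrate, 400 µM as added. Schedule: 1 h enzyme–compound preincubation and 2 h substrate reaction, both 25 °C. Signal: p-Nitroaniline absorbance at 405 nm, read at 0 and 120 min. Control set: low DMSO alone, high DMSO plus 5 µM PC-7.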
procasp3 activ – procaspase-3 (human) activation. P42574. recombinant procaspase-3 D3A, Ac-DEVD-pNA absorbance 405 nm. activation, % at 8.5 µM. 330,000 compounds, 0.11% hits. AID 463141;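 active = activation above the mean of all tested compounds plus 3 SD, cut at about 21% in these data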;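 note: 0% = DMSO alone and 100% = DMSO wells spiked with extra 5 µM PC-3 D3A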
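Assay system – Procaspase-3 D3A mutant, all three cleavage aspartates alanine · Controls – DMSO-only low control, 5 µM PC-3 D3A high control · Schedule – 1 h compound preincubation, 2 h substrate hydrolysis at 25 °C · Signal – 405 nm absorbance of p-nitroaniline, reads at 0 and 120 min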
aDG glyco up – increases alpha dystroglycan glycosylation; 360,000 compounds, 0.22% hits; activation, % at 10 µM; AID 624168; Pro5-aDG cells, alpha-DG glycosylation AlphaScreen (IIH6); 0% Pro5, 100% B10-LARGE cell signal;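 active = activation of at least 8% versus controls, or a plate z-score of at least 8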;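 note: Pro5 are CHO cells carrying HIG-tagged alpha-DG that lacks glycosylation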
MPTP block – inhibitors of mitochondrial permeability transition pore; inhibition, % at 10 µM; 360,000 compounds, 1.4% hits; isolated mouse mitochondria, Ca2+ swelling absorbance, 30 min; AID 602449;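 active = inhibition of 50% or more, scaled per plate between neutral and stimulator controls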;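 note: 0% = DMSO wells given calcium and 100% = 1 mM EGTA wells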
Numbers without * were called inactive. Shown are actives, neighbours in structure and some others; about 3.7% of the full set was active somewhere.

What do the screens show for `Cc1cc2occ(CC(=O)N(C)CC(=O)Nc3c(C)cccc3C)c2cc1C`?
GRIN3A LBD mod: -1; proCasp7 act: -1; procasp3 activ: -6; aDG glyco up: 0; MPTP block: 0

What do the screens show for `COc1ccc(/C=C/C(=O)Nc2ccc(C(N)=O)cc2)cc1OC`?
GRIN3A LBD mod: 15*; proCasp7 act: 3; procasp3 activ: 0; aDG glyco up: 0; MPTP block: 4

Results for O=C(O)CCC(=O)Nc1ccc(Oc2ncnc3cc(Cl)ccc23)nc1 ?
GRIN3A LBD mod: 0; proCasp7 act: 4; procasp3 activ: 3; aDG glyco up: 0; MPTP block: 3

How did O=C1C=CC(=Nc2ccc3c(c2)Cc2cc(F)ccc2-3)O1 do in these assays?
GRIN3A LBD mod: 23*; aDG glyco up: 0; MPTP block: -2

Results for COc1ccc([C@H]2N[C@]3(CCCN(Cc4ccc(F)cc4)C3=O)[C@H]3C(=O)N(C)C(=O)[C@@H]23)cc1 ?
aDG glyco up: 0; MPTP block: 0

How did CCCCNC(=O)C(CC)(ONc1ccccc1C(F)(F)F)c1ccccc1 (stereo unspecified) do in these assays?
GRIN3A LBD mod: -5; proCasp7 act: -28; procasp3 activ: -13; aDG glyco up: 0; MPTP block: 2

What do the screens show for `O=C(Nc1ccc(-c2csc(Nc3ccc(Cl)cc3)n2)cc1)c1ccccc1`?
GRIN3A LBD mod: -1; proCasp7 act: -6; procasp3 activ: 2; aDG glyco up: 0; MPTP block: 2

How did CCOc1ccc2nc(SCC(=O)c3ccc(O)cc3O)sc2c1 do in these assays?
GRIN3A LBD mod: 16*; proCasp7 act: -5; procasp3 activ: -2; aDG glyco up: 0; MPTP block: 3

Results for Nc1nonc1-n1nnc(C(=O)N/N=C/c2ccc3c(c2)OCO3)c1-c1ccccc1 ?
GRIN3A LBD mod: 8; proCasp7 act: 4; procasp3 activ: -5; aDG glyco up: 0; MPTP block: -2

What do the screens show for `CCCC(c1nnnn1Cc1ccc(OC)cc1)N1CCN(c2ccccc2)CC1` (stereo unspecified)?
GRIN3A LBD mod: -1; aDG glyco up: 0; MPTP block: -1

How did COc1cc2nc(Nc3ccc(F)cc3)nc(N)c2cc1OC do in these assays?
GRIN3A LBD mod: 9; proCasp7 act: 4; procasp3 activ: 3; aDG glyco up: 0; MPTP block: -1

How did CCn1cc(S(=O)(=O)NCCc2ccccc2OC)cn1 do in these assays?
GRIN3A LBD mod: 11*; proCasp7 act: -5; procasp3 activ: 4; aDG glyco up: 0; MPTP block: -1

Results for CC(=O)Nc1cccc(NC(=O)CSc2nnc(NC(=O)c3ccco3)s2)c1 ?
GRIN3A LBD mod: 11*; proCasp7 act: 2; procasp3 activ: 2; aDG glyco up: 0; MPTP block: 0

What do the screens show for `Cc1ccc(NC(=O)Nc2nc(-c3ccc(C)s3)cs2)cc1`?
GRIN3A LBD mod: 24*; proCasp7 act: -4; procasp3 activ: -1; aDG glyco up: 1; MPTP block: 5

How did CC(=O)NC(c1cccc(F)c1)c1nc(-c2cccc(C(F)(F)F)c2)cs1 (stereo unspecified) do in these assays?
aDG glyco up: 0; MPTP block: 0

Results for Nc1cc(Cl)cc2c1-c1ccc(Cl)cc1C2 ?
GRIN3A LBD mod: 23*; aDG glyco up: 0; MPTP block: 2

Results for COc1ccc(C(=O)Nc2nc(-c3cccs3)cs2)cc1 ?
GRIN3A LBD mod: 16*; proCasp7 act: 8; procasp3 activ: -1; aDG glyco up: 0; MPTP block: 0

What do the screens show for `Cc1ccc(NC(=O)C(NC2CCCC2)c2ccccc2)cc1Cl` (stereo unspecified)?
GRIN3A LBD mod: -4; proCasp7 act: 1; procasp3 activ: 0; aDG glyco up: 1; MPTP block: 2

How did Cc1ccc(NC(=S)N/N=C/c2c(C)[nH]c3ccccc23)cc1 do in these assays?
GRIN3A LBD mod: 22*; proCasp7 act: -11; procasp3 activ: 3; aDG glyco up: 0; MPTP block: 3
